Test results as given in ChEMBL document CHEMBL3351523 (Bioorg Med Chem, 2014).

How the values were obtained:
[1] = Cytotoxicity against mock-infected human MT4 cells after 96 hrs by MTT assay; format: cell-based
Procedure, shortened: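 Exponentially growing MT-4 cells were seeded at 1 × 10^5 cells/mL in RPMI-1640 with 10% FBS and held at 37 °C, 5% CO2 with serial compound dilutions. Viability was read by MTT after 96 h. CC50 from linear regression against untreated controls.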

[2] = system: Human immunodeficiency virus 1; assay: Antiviral activity against HIV1 infected in human MT4 cells assessed as inhibition of virus-induced cytopathogenicity after 4 days by MTT assay; format: functional, organism-based; conditions: Human immunodeficiency virus 1, MT4, 96 h
Procedure, shortened: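 MT-4 cells (1 × 10^4/well in RPMI) were infected acutely with HIV-1 IIIB, 100 CCID50 (m.o.i. 0.01), with serial dilutions from 100 µM, 1:5. After 4 days at 37 °C, protection from virus-induced cytopathogenicity was read by MTT. EC50 came from linear regression against untreated controls.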

[3] = Cytotoxicity against mock-infected MDBK cells after 48 to 96 hrs by MTT assay; format: cell-based, Bos taurus; conditions: cattle
Procedure, shortened: (§1)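 Mock-infected MDBK (6 × 10^5 cells/mL; MEM-E, 10% horse serum, 1 mM pyruvate) or BHK (1 × 10^6 cells/mL; MEM-E, 10% FBS) cells were incubated at 37 °C, 5% CO2 with serial dilutions from 100 µM, 1:5. Viability by MTT after 48–96 h. CC50 from linear regression against untreated controls.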

[4] = system: Bovine viral diarrhea virus 1; assay: Antiviral activity against Bovine viral diarrhea virus infected in MDBK cells assessed as inhibition of virus-induced cytopathogenicity after 3 to 4 days by MTT assay; format: functional, organism-based; conditions: Bovine viral diarrhea virus isolates and strains
[5] = Cytotoxicity against mock-infected BHK21 cells after 48 to 96 hrs by MTT assay; format: functional; conditions: Mesocricetus auratus, BHK-21; procedure, shortened: as §1
Yellow fever virus = assay: Antiviral activity against Yellow fever virus infected in BHK21 cells assessed as inhibition of virus-induced cytopathogenicity after 3 to 4 days by MTT assay; format: functional, organism-based; conditions: BHK-21
Reovirus sp. = assay: Antiviral activity against Reovirus type-1 infected in BHK21 cells assessed as inhibition of virus-induced cytopathogenicity after 3 to 4 days by MTT assay; format: functional, organism-based; conditions: BHK-21
[6] = Cytotoxicity against mock-infected african green monkey Vero 76 cells after 48 to 96 hrs by MTT assay; format: cell-based; conditions: chlorocebus sabaeus, mock-infected Vero 76 cells
Coxsackievirus B5 = assay: Antiviral activity against Coxsackievirus B5 infected in african green monkey Vero 76 cells assessed as reduction in plaque number after 3 days by plaque reduction assay; format: functional, organism-based; conditions: Enterovirus B, 72 h
Poliovirus 1 = assay: Antiviral activity against Poliovirus type 1 Sabin strain infected in african green monkey Vero 76 cells assessed as reduction in plaque number after 2 days by plaque reduction assay; format: functional, organism-based; conditions: Enterovirus C, 48 h
[7] = system: Respiratory syncytial virus; assay: Antiviral activity against Respiratory syncytial virus infected in african green monkey Vero 76 cells assessed as reduction in plaque number after 5 days by plaque reduction assay; format: functional, organism-based; conditions: human respiratory syncytial virus, 120 h
[8] = system: Vesicular stomatitis virus; assay: Antiviral activity against Vesicular stomatitis virus infected in african green monkey Vero 76 cells assessed as reduction in plaque number after 2 days by plaque reduction assay; format: functional, organism-based; conditions: 48 h
Vaccinia virus = assay: Antiviral activity against Vaccinia Virus infected in african green monkey Vero 76 cells assessed as reduction in plaque number after 3 days by plaque reduction assay; format: functional, organism-based; conditions: Orthopoxvirus vaccinia, 72 h
Human alphaherpesvirus 1 = assay: Antiviral activity against HSV1 infected in african green monkey Vero 76 cells assessed as reduction in plaque number after 3 days by plaque reduction assay; format: functional, organism-based; conditions: Human alphaherpesvirus 1, Vero, 72 h

SMILES | CC50 at 96 h [1] [µM] | EC50 [2] [µM] | CC50 [3] [µM] | EC50 [4] [µM] | CC50 [5] [µM] | EC50 (Yellow fever virus) [µM] | EC50 (Reovirus sp.) [µM] | CC50 [6] [µM] | EC50 (Coxsackievirus B5) [µM] | EC50 (Poliovirus 1) [µM] | EC50 [7] [µM] | EC50 [8] [µM] | EC50 (Vaccinia virus) [µM] | EC50 (Human alphaherpesvirus 1) [µM]
CC(=O)Nc1ccc(Cc2nc3ccccc3[nH]2)cc1 | > 100 | > 100 | > 100 | > 100 | > 100 | > 100 | > 100 | > 100 | > 100 | > 100 | > 100 | > 100 | > 100 | > 100
COc1ccc2c(c1)nnn1c3cc(Cl)c(Cl)cc3nc21 | > 100 | > 100 | > 100 | > 100 | > 100 | > 100 | > 100 | > 100 | > 100 | > 100 | > 100 | > 100 | > 100 | > 100
FC(F)(F)c1ccc2c(c1)nc(Cc1ccc(Cl)c(Cl)c1)n2C[C@@H]1CCCN2CCCC[C@H]12 | > 100 | > 100 | 37 | > 100 | > 100 | > 100 | > 100 | > 100 | > 100 | > 100 | > 100 | > 100 | > 100 | > 100
COc1ccc(Cc2nc3cc(C(F)(F)F)ccc3n2C[C@@H]2CCCN3CCCC[C@H]23)cc1 | 77 | > 100 | > 100 | > 100 | > 100 | > 100 | > 100 | 89 | > 100 | > 100 | > 100 | > 100 | > 100 | > 100
FC(F)(F)c1ccc2c(c1)nc(Cc1ccc(Cl)c(Cl)c1)n2C[C@H]1CCCN2CCCC[C@H]12 | 4 | > 100 | > 100 | > 100 | 34 | > 100 | > 100 | > 100 | > 100 | > 100 | > 100 | > 100 | > 100 | > 100
COc1ccc(Cc2nc3cc(C(F)(F)F)ccc3n2C[C@H]2CCCN3CCCC[C@H]23)cc1 | ≥ 100 | > 100 | > 100 | > 100 | > 100 | > 100 | > 100 | > 100 | > 100 | > 100 | > 100 | > 100 | > 100 | > 100
CC(=O)Nc1ccc(Cc2nc3cc(C(F)(F)F)ccc3[nH]2)cc1 | > 100 | > 100 | > 100 | > 100 | > 100 | > 100 | > 100 | > 100 | > 100 | > 100 | > 100 | > 100 | > 100 | > 100
Clc1ccc(Cc2nc3cc(Cl)c(Cl)cc3[nH]2)cc1 | 37 | > 100 | 9 | > 100 | > 100 | > 100 | > 100 | 71 | > 100 | > 100 | > 100 | > 100 | > 100 | > 100
Clc1ccc(Cc2nc3cc(Cl)c(Cl)cc3[nH]2)cc1Cl | > 100 | > 100 | > 100 | > 100 | > 100 | > 100 | > 100 | 70 | > 100 | > 100 | > 100 | > 100 | > 100 | > 100
Clc1cc2nc(Cc3ccc(Br)cc3)[nH]c2cc1Cl | 68 | > 100 | 10 | > 100 | 10 | > 100 | > 100 | 73 | > 100 | > 100 | > 100 | > 100 | > 100 | > 100
CC(=O)Nc1ccc(Cc2nc3cc(Cl)c(Cl)cc3[nH]2)cc1 | > 100 | > 100 | > 100 | > 100 | > 100 | > 100 | > 100 | > 100 | > 100 | > 100 | > 100 | > 100 | > 100 | > 100
CC(CC(=O)O)n1c(Cc2ccc(Cl)cc2)nc2ccccc21 (stereo unspecified) | > 100 | > 100 | > 100 | > 100 | > 100 | > 100 | > 100 | > 100 | > 100 | > 100 | > 100 | > 100 | > 100 | > 100
c1ccc2[nH]c(C[C@@H]3CCCN4CCCC[C@H]34)nc2c1 | 17 | > 100 | > 100 | 34 | 78 | > 100 | > 100 | > 100 | > 100 | > 100 | > 100 | > 100 | > 100 | > 100
Clc1ccc2[nH]c(C[C@@H]3CCCN4CCCC[C@H]34)nc2c1 | 53 | > 100 | 77 | 17 | 52 | > 100 | > 100 | > 100 | > 100 | > 100 | > 100 | > 100 | > 100 | > 100
c1ccc2[nH]c(C[C@H]3CCCN4CCCC[C@H]34)nc2c1 | > 100 | > 100 | > 100 | > 100 | > 100 | > 100 | > 100 | > 100 | > 100 | > 100 | > 100 | > 100 | > 100 | > 100
c1ccc2[nH]c(CCCC3NCC4CNCC3C4)nc2c1 (stereo unspecified) | > 100 | > 100 | > 100 | > 100 | > 100 | > 100 | > 100 | > 100 | > 100 | > 100 | > 100 | > 100 | > 100 | > 100
Clc1ccc2[nH]c(CCCC3NCC4CNCC3C4)nc2c1 (stereo unspecified) | > 100 | > 100 | > 100 | > 100 | > 100 | 25 | > 100 | > 100 | > 100 | > 100 | > 100 | > 100 | > 100 | > 100
c1ccc2[nH]c(CCCC3NCC4CC3CN3CCCCC43)nc2c1 (stereo unspecified) | > 100 | > 100 | > 100 | 94 | > 100 | 87 | > 100 | > 100 | > 100 | > 100 | > 100 | > 100 | > 100 | > 100
Clc1ccc2[nH]c(CCCC3NCC4CC3CN3CCCCC43)nc2c1 (stereo unspecified) | 51 | > 100 | 56 | > 100 | 18 | > 100 | > 100 | 59 | > 100 | > 100 | > 100 | > 100 | > 100 | > 100
